Source: ChEMBL document CHEMBL1921799, “Computationally-guided optimization of a docking hit to yield catechol diethers as potent anti-HIV agents” (J Med Chem, 2011)

Experiments:
[1] = tested on: Human immunodeficiency virus 1; experiment: Antiviral activity against Human immunodeficiency virus 1 3B infected in human MT2 cells assessed as protection against viral infection by MTT assay; assay type: functional, organism-based
Procedure, shortened: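 HIV-1 (IIIB or variant strains) infected into MT-2 human T-cells. The MTT colorimetric read-out measured cell viability. […] Antiviral curves used triplicate samples at each concentration, and a cytotoxicity (CC50) curve on MT-2 growth was run at the same time.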

MT2 [2] = experiment: Cytotoxicity against human MT2 cells infected with HIV1 3B by MTT assay; assay type: cell-based
[3] = tested on: Human immunodeficiency virus 1; experiment: Antiviral activity against Human immunodeficiency virus 1 NL4.3 infected in human MT2 cells assessed as inhibition of viral infection; assay type: functional, organism-based; conditions: Human immunodeficiency virus 1, NL4.3, MT2
Procedure, shortened: (§1)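 HIV-1 (IIIB or variant strains) infected into MT-2 human T-cells. The MTT colorimetric read-out measured cell viability. Antiviral curves used triplicate samples at each concentration, and a cytotoxicity (CC50) curve on MT-2 growth was run at the same time.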

[4] = tested on: Human immunodeficiency virus 1; experiment: Antiviral activity against Human immunodeficiency virus 1 NL4.3 reverse transcriptase Y181C mutant infected in human MT2 cells assessed as inhibition of viral infection; assay type: functional, organism-based; conditions: Human immunodeficiency virus 1, NL4.3, MT2; procedure, shortened: as §1
[5] = tested on: Human immunodeficiency virus 1; experiment: Antiviral activity against Human immunodeficiency virus 1 NL4.3 reverse transcriptase K103N and Y181C double mutant infected in human MT2 cells assessed as inhibition of viral infection; assay type: functional, organism-based; conditions: Human immunodeficiency virus 1, NL4.3, MT2; procedure, shortened: as §1
MT2 [6] = experiment: (§2) Cytotoxicity against human MT2 cells infected with HIV1 NL4.3 by MTT assay; assay type: cell-based; conditions: mt2
[7] = as §2; assay type: cell-based; conditions: MT2 cells infected with HIV1 NL4.3
[8] = tested on: Human immunodeficiency virus 1; experiment: Ratio of EC50 for Human immunodeficiency virus 1 NL4.3 reverse transcriptase Y181C mutant to EC50 for Human immunodeficiency virus 1 NL4.3 expressing wild type reverse transcriptase; assay type: functional
[9] = tested on: Human immunodeficiency virus 1; experiment: Ratio of EC50 for Human immunodeficiency virus 1 NL4.3 reverse transcriptase K103N and Y181C double mutant to EC50 for Human immunodeficiency virus 1 NL4.3 expressing wild type reverse transcriptase; assay type: functional
[10] = tested on: Human immunodeficiency virus 1; experiment: Antiviral activity against Human immunodeficiency virus 1 NL4.3 infected in human MT4 cells assessed as inhibition of viral infection; assay type: functional, organism-based; conditions: Human immunodeficiency virus 1, NL4.3, MT4
[11] = tested on: Human immunodeficiency virus 1; experiment: Antiviral activity against Human immunodeficiency virus 1 NL4.3 reverse transcriptase K103N and Y181C double mutant infected in human MT4 cells assessed as inhibition of viral infection; assay type: functional, organism-based; conditions: Human immunodeficiency virus 1, NL4.3, MT4
[12] = tested on: Human immunodeficiency virus 1; experiment: Antiviral activity against Human immunodeficiency virus 1 NL4.3 reverse transcriptase Y181C mutant infected in human MT4 cells assessed as inhibition of viral infection; assay type: functional, organism-based; conditions: Human immunodeficiency virus 1, NL4.3, MT4
[13] = Cytotoxicity against human MT4 cells infected with HIV1 NL4.3 by MTT assay; assay type: cell-based

| SMILES | EC50 [1] [nM] | CC50 (MT2 [2]) [nM] | EC50 [3] [nM] | EC50 [4] [nM] | EC50 [5] [nM] | CC50 (MT2 [6]) [nM] | further results |
| --- | --- | --- | --- | --- | --- | --- | --- |
| Cc1ccc(OCCn2ccc(=O)[nH]c2=O)c(Cc2ccccc2)c1 | 4800 | 72000 |  |  |  |  |  |
| O=c1ccn(CCOc2cc(Cl)cc(Cl)c2Oc2ccccc2Cl)c(=O)[nH]1 | 830 | 13000 |  |  |  |  |  |
| O=c1ccn(CCOc2ccc(Cl)cc2Cc2ccccc2)c(=O)[nH]1 | 1200 | 23000 |  |  |  |  |  |
| O=c1ccn(CCOc2ccc(Cl)cc2Cc2ccccc2Cl)c(=O)[nH]1 | 620 | 28000 |  |  |  |  |  |
| O=c1ccn(CCOc2ccc(Cl)cc2Cc2cccc(Cl)c2)c(=O)[nH]1 | 1500 | 11000 |  |  |  |  |  |
| O=c1ccn(CCOc2ccc(Cl)cc2Cc2ccc(Cl)cc2Cl)c(=O)[nH]1 | 2900 | 88000 |  |  |  |  |  |
| O=c1ccn(CCOc2ccc(Cl)cc2Cc2cc(Cl)cc(Cl)c2)c(=O)[nH]1 | 1300 | 10000 |  |  |  |  |  |
| O=c1ccn(CCOc2ccc(Cl)cc2Cc2cc(Cl)ccc2Cl)c(=O)[nH]1 | 380 | 15000 |  |  |  |  |  |
| O=c1ccn(CCOc2ccc(Cl)cc2Cc2c(Cl)cccc2Cl)c(=O)[nH]1 | 310 | 49000 |  |  |  |  |  |
| Cc1cn(CCOc2ccc(Cl)cc2Cc2ccccc2)c(=O)[nH]c1=O | 2400 | 22000 |  |  |  |  |  |
| O=c1[nH]c(=O)n(CCOc2ccc(Cl)cc2Cc2ccccc2)cc1F | 2500 | 27000 |  |  |  |  |  |
| O=c1[nH]c(=O)n(CCOc2ccc(Cl)cc2Cc2ccccc2)cc1Cl | 2200 | 21000 |  |  |  |  |  |
| O=c1ccn(CCOc2cc(Cl)ccc2Cc2ccccc2Cl)c(=O)[nH]1 | 410 | 12000 |  |  |  |  |  |
| N#Cc1cc(C#N)cc(Oc2cc(Cl)ccc2OCCn2ccc(=O)[nH]c2=O)c1 | 140 | 80000 | 140 | 21000 | 2200 | 77000 |  |
| N#Cc1cccc(Cl)c1Oc1cc(Cl)ccc1OCCn1ccc(=O)[nH]c1=O | 120 | 50000 |  |  |  |  |  |
| N#Cc1cc(Cl)cc(Oc2cc(Cl)ccc2OCCn2ccc(=O)[nH]c2=O)c1 | 90 | 33000 | 90 | 6700 | 1200 | 32000 |  |
| N#Cc1ccc(Cl)c(Oc2ccc(Cl)cc2OCCn2ccc(=O)[nH]c2=O)c1 | 100 | 60000 |  |  |  |  |  |
| N#Cc1cc(C#N)cc(Oc2ccc(Cl)cc2OCCn2ccc(=O)[nH]c2=O)c1 | 46 | > 100000 |  |  |  |  |  |
| N#Cc1cc(Cl)cc(Oc2ccc(Cl)cc2OCCn2ccc(=O)[nH]c2=O)c1 | 14 |  | 14 | 520 | 1700 |  | CC50 [7]: > 100000 nM |
| N#Cc1cc(Cl)cc(Oc2ccc(Cl)cc2OCCn2cc(F)c(=O)[nH]c2=O)c1 | 13 | 17000 | 13 | 620 | 1700 | 13000 |  |

| SMILES | EC50 [1] [nM] | CC50 (MT2 [2]) [nM] | EC50 [3] [nM] | EC50 [4] [nM] | EC50 [5] [nM] | CC50 (MT2 [6]) [nM] | further results |
| --- | --- | --- | --- | --- | --- | --- | --- |
| N#Cc1cc(Cl)cc(Oc2ccc(Cl)cc2OCCn2cc(Cl)c(=O)[nH]c2=O)c1 | 17 | 31000 | 17 | 240 | 570 | 21000 | Ratio EC50 [8]: 14; Ratio EC50 [9]: 34 |
| N#Cc1cc(Cl)cc(Oc2ccc(C#N)cc2OCCn2ccc(=O)[nH]c2=O)c1 | 6000 | > 100000 |  |  |  |  |  |
| N#Cc1cc(Cl)cc(Oc2ccc(C#N)cc2OCCn2cc(Cl)c(=O)[nH]c2=O)c1 | 5300 | 94000 |  |  |  |  |  |
| N#Cc1ccc(Oc2ccccc2Cl)c(OCCn2ccc(=O)[nH]c2=O)c1 | 270 | > 100000 |  |  |  |  |  |
| N#Cc1ccc(Oc2cc(Cl)ccc2Cl)c(OCCn2ccc(=O)[nH]c2=O)c1 | 43 | 71000 | 43 | 920 | 2800 | 59000 |  |
| N#Cc1ccc(Oc2cc(Cl)cc(Cl)c2)c(OCCn2ccc(=O)[nH]c2=O)c1 | 20 | > 100000 | 20 | 800 | > 43000 | > 61000 |  |
| N#C/C=C/c1cccc(Oc2ccc(C#N)cc2OCCn2ccc(=O)[nH]c2=O)c1 | 15 | > 100000 | 15 | 980 | 8000 | > 90000 |  |
| N#C/C=C/c1cccc(Oc2ccc(Cl)cc2OCCn2ccc(=O)[nH]c2=O)c1 | 5 | 19000 | 5 | 370 | 1600 | 22000 |  |
| N#C/C=C/c1cc(Cl)cc(Oc2ccc(Cl)cc2OCCn2ccc(=O)[nH]c2=O)c1 | 0.055 | 10000 | 0.055 | 49 | 220 | 10000 |  |
| N#C/C=C/c1cc(F)cc(Oc2ccc(Cl)cc2OCCn2ccc(=O)[nH]c2=O)c1 | 3.2 | 48000 | 3.2 | 150 | 900 | 48000 |  |
| N#C/C=C/c1cc(F)cc(Oc2ccc(F)cc2OCCn2ccc(=O)[nH]c2=O)c1 | 0.32 | 45000 | 0.32 | 16 | 85 | 45000 |  |
| CNc1ccc(Oc2cc(Cl)cc(/C=C/C#N)c2)c(OCCn2ccc(=O)[nH]c2=O)c1 | 20 | 30000 | 20 | 2800 |  | 30000 |  |
| N#Cc1cc(F)c(Oc2ccccc2Cl)c(OCCn2ccc(=O)[nH]c2=O)c1 | 160 | > 100000 |  |  |  |  |  |
| COCCOc1cccc(Oc2ccc(C#N)cc2OCCn2ccc(=O)[nH]c2=O)c1 | 540 | > 100000 |  |  |  |  |  |
| N#Cc1ccc(Oc2cccc(OCCCO)c2)c(OCCn2ccc(=O)[nH]c2=O)c1 | 1800 | > 100000 |  |  |  |  |  |
| Cc1cc(C)cc(Oc2c(CSCc3ccco3)c(C)[nH]c(=O)c2I)c1 |  |  | 1 |  |  |  |  |
| O=C1Nc2ccc(Cl)cc2[C@@](C#CC2CC2)(C(F)(F)F)O1 [EFAVIRENZ] |  |  |  |  |  |  | EC50 [10]: 1.4 nM; EC50 [11]: 37 nM; EC50 [12]: 2 nM |
| Cc1cc(C#N)cc(C)c1Oc1nc(Nc2ccc(C#N)cc2)nc(N)c1Br [ETRAVIRINE] |  |  |  |  |  |  | EC50 [11]: 4 nM; EC50 [12]: 7 nM |
| Cc1ccnc2c1NC(=O)c1cccnc1N2C1CC1 [NEVIRAPINE] |  |  |  | > 100000 | > 100000 |  | EC50 [10]: 81 nM; EC50 [11]: > 10000 nM; EC50 [12]: > 10000 nM; CC50 [7]: > 100000 nM |
| Cc1cc(/C=C/C#N)cc(C)c1Nc1ccnc(Nc2ccc(C#N)cc2)n1 [RILPIVIRINE] |  |  |  |  |  | > 1000 | EC50 [10]: 0.4 nM; EC50 [11]: 1 nM; CC50 [13]: 8000 nM |
